# ChEMBL document CHEMBL5325455, “Daphnanes diterpenes from the latex of Hura crepitans L. and their PKCζ-dependent anti-proliferative activity on colorectal cancer cells” (Bioorg Med Chem, 2023)
# The source made the active and inactive calls. The rule behind the calls is not given here.
# Experiments:
# [1] = system: Colorectal epithelial cell; experiment: Cytostatic activity against human Colorectal epithelial cells isolated from patient with fistulized sigmoiditis cultured as organoids at 1 ug/ml incubated for 48 hrs by CellTiter-Glo luminescence assay; format: functional, cell-based; conditions: dose 1.0 µg/ml
# Summary of the method: (§1)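 Primary colonic epithelial cells (3 control and 2 CRC patients) were expanded as organoids or spheroids in Matrigel with EGF/noggin/Wnt3a/R-spondin medium. Single cells were seeded at 2500/well and allowed 48 h to form colonoids, then exposed for 48 h at 0.01, 0.1 or 1 µg/mL, with 5FdU at 1 µg/mL as positive control. Viability was read by CellTiter-Glo luminescence versus DMSO or medium control.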
# [2] = system: Colorectal epithelial cell; experiment: Cytostatic activity against human Colorectal epithelial cells isolated from patient with well-differentiated colonic adenocarcinoma cultured as organoids at 1 ug/ml incubated for 48 hrs by CellTiter-Glo luminescence assay; format: functional, cell-based; conditions: dose 1.0 µg/ml; summary of the method: as §1
# [3] = system: Colorectal epithelial cell; experiment: Cytostatic activity against human Colorectal epithelial cells isolated from patient with well-differentiated colonic adenocarcinoma and undergone nine courses of chemotherapy cultured as organoids at 1 ug/ml incubated for 48 hrs by CellTiter-Glo luminescence assay; format: functional, cell-based; conditions: dose 1.0 µg/ml; summary of the method: as §1
# [4] = system: Colorectal epithelial cell; experiment: Cytostatic activity against human Colorectal epithelial cells isolated from left colon of patient with recurrent diverticulitis cultured as organoids at 1 ug/ml incubated for 48 hrs by CellTiter-Glo luminescence assay; format: functional, cell-based; conditions: dose 1.0 µg/ml; summary of the method: as §1
# [5] = system: Colorectal epithelial cell; experiment: Cytostatic activity against human Colorectal epithelial cells isolated from left colon of patient with sigmoido-vaginal fistula for diverticulitis cultured as organoids at 1 ug/ml incubated for 48 hrs by CellTiter-Glo luminescence assay; format: functional, cell-based; conditions: dose 1.0 µg/ml; summary of the method: as §1
# [6] = system: Caco-2; experiment: Cytostatic activity against human Caco-2 cells assessed as inhibition of cell growth at 1 ug/ml incubated for 48 hrs by MTS assay relative to control; format: functional
# Summary of the method: (§2)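 Caco-2 cells were seeded at 40 000/well 48 h before dosing. Compound was diluted from a 10 mg/mL DMSO stock into medium (0.125, 0.5 or 1 µg/mL final; DMSO ≤0.01%) and added in triplicate for 48 h. Viability was read by MTS absorbance at 490 nm and expressed relative to the DMSO control.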
# [7] = system: Caco-2; experiment: Cytotoxicity against human Caco-2 cells assessed as cell death; format: functional, cell-based
# [8] = system: SARS-CoV-2; experiment: Antiviral activity against SARS-CoV-2 assessed as reduction in progeny production measured 24 hrs post infection by PFU assay; format: functional, organism-based; conditions: Severe acute respiratory syndrome coronavirus 2, 24 h
# [9] = system: Zika virus; experiment: Antiviral activity against ZIKV expressing GFP reporter gene measured 24 hrs post infection; format: functional, organism-based
# Summary of the method: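 Cells in 96-well plates were exposed to serial concentrations starting at 50 µg/mL and infected with GFP-reporter Zika virus at MOI 1. At 24 h post-infection, cells were fixed in 3.7% PFA and GFP-positive cells were counted by flow cytometry.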
# [10] = system: Caco-2; experiment: Cytostatic activity against human Caco-2 cells assessed as inhibition of cell growth at 1 ug/ml incubated for 48 hrs by MTS assay; format: functional, cell-based; conditions: dose 1.0 µg/ml; summary of the method: as §2
# [11] = system: Caco-2; experiment: Upregulation of PKCdelta protein expression in human Caco-2 cells at 1 ug/ml incubated for 48 hrs by Western blot analysis; format: functional, cell-based; conditions: dose 1.0 µg/ml
# Summary of the method: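 Caco-2 cells, 0.25 × 10^6 per well, seeded 48 h before treatment; DMSO vehicle control. Optional 15 min pretreatment with 0.2 µM Gö6976. Cells lysed on ice after 48 h in pH 7.4 Tris/NaCl/Triton/EDTA buffer with protease and phosphatase inhibitors. 30 µg protein run on 4–15% SDS-PAGE, blotted to nitrocellulose, ECL detection. pSer664 and total PKCδ probed, ratio quantified, actin as loading control; one experiment.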
compound,measurement,setting,value
O=c1[nH]c(=O)n([C@H]2C[C@H](O)[C@@H](CO)O2)cc1F,Activity,[1],inactive
same,Activity,[2],inactive
same,Activity,[3],inactive
same,Activity,[4],inactive
same,Activity,[5],inactive
C=C(C)[C@]12C[C@@H](C)[C@@]34O[C@](/C=C/C=C\C(=O)CCCCCCCC)(O[C@@H]1[C@@H]3[C@@H]1O[C@]1(CO)[C@@H](O)[C@]1(O)C(=O)C(C)=C[C@H]14)O2,inhibition at 1 µg/mL,[6],~25%
same,Activity,[7],inactive
C=C(C)[C@]1(O)C[C@@H](C)[C@]2(O)[C@H]([C@H]1O)[C@@H]1O[C@]1(COC(=O)CCCCCCCCCC(C)/C=C/CCCCC)[C@@H](O)[C@]1(O)C(=O)C(C)=C[C@H]12 (stereo not given in full),IC50,[8],34.2 µM
same,IC50,[9],> 50 µM
same,Activity,[7],inactive
same,Activity,[10],inactive
C=C(C)[C@]12C[C@@H](C)[C@@]34O[C@](/C=C/C=C/[C@H](O)CCCCCCCC)(O[C@@H]1[C@@H]3[C@@H]1O[C@]1(CO)[C@@H](O)[C@]1(O)C(=O)C(C)=C[C@H]14)O2,inhibition at 1 µg/mL,[6],~25%
same,Activity,[7],inactive
C=C(C)[C@]12C[C@@H](C)[C@@]34O[C@](/C=C/[C@H](O)[C@@H](O)CCCCCCCCC)(O[C@@H]1[C@@H]3[C@@H]1O[C@]1(CO)[C@@H](O)[C@]1(O)C(=O)C(C)=C[C@H]14)O2,Activity,[7],inactive
same,Activity,[10],Active
Cn1c2ccccc2c2c3c(c4c5ccccc5n(CCC#N)c4c21)CNC3=O,Activity,[11],Active
C=C(C)[C@]12C[C@@H](C)[C@@]34O[C@](/C=C/C=C/C(=O)CCCCCCCC)(O[C@@H]1[C@@H]3[C@@H]1O[C@]1(CO)[C@@H](O)[C@]1(O)C(=O)C(C)=C[C@H]14)O2,IC50,[8],50.2 µM
same,inhibition at 1 µg/mL,[6],~25%
same,IC50,[9],> 50 µM
same,Activity,[7],inactive
